High-throughput results deposited in PubChem by The Scripps Research Institute Molecular Screening Center.
NPY Y1 blocker – NPY-Y1 (human) receptor antagonism; P25929; HEK293-CNG Y1 cells, membrane potential fluorescence; NPY at EC95, then isoproterenol; inhibition, % at 3.6 µM; actives 1% (n = 200,000);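 active = inhibition above the campaign mean inhibition of all tested compounds plus 3 SD, cut at about 20% in these data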;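 note: 0% = DMSO wells given NPY plus isoproterenol and 100% = isoproterenol alone without NPY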
Target sequence (P25929 whole entry, looked up): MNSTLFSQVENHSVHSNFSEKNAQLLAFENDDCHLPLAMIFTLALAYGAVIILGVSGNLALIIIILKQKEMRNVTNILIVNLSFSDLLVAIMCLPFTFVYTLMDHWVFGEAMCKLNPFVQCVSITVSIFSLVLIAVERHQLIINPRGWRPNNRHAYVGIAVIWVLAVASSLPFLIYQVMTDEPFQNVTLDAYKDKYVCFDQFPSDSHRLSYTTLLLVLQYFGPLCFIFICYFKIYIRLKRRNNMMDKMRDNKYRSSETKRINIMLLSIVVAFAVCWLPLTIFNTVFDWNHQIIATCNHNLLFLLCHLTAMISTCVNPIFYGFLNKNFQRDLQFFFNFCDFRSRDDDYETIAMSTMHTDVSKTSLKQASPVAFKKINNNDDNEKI
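Material: HEK293 Y1/CNG channel cell line | Also added: NPY (25 nM), isoproterenol (1 µM), Ro 20-1724 (25 µM) | Compound: One concentration, 3.6 µM, in 0.4% DMSO | Schedule: 3 h dye uptake, 1 h room-temperature compound, 45 min post-isoproterenol | Signal: Membrane-potential fluorescent dye readout | Read-out: % inhibition of NPY effect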
NPY Y2 blocker – blocks the human neuropeptide Y Y2 receptor. NPY-Y2 expressing cells, antagonist mode. inhibition, % at 2.7 µM. actives 0.99% (n = 140,000). AID 793; in the data active = inhibition above about 17%;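 note: 0% = vehicle with agonist challenge and 100% = reference antagonist with challenge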
NPY2 pot ag – potentiates or activates human NPY-Y2 receptor; P49146; cells expressing NPY-Y2, potentiator/agonist read-out; activation, % at 3.6 µM; actives 0.45% (n = 220,000); in the data active = activation above about 27%;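 note: cells stimulated with NPY near EC25 plus isoproterenol at EC100; 0% = vehicle plus submaximal agonist and 100% = vehicle plus saturating agonist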
NPY-Y1 PAM-ag – human NPY-Y1 potentiation or agonism, primary screen | P25929 | NPY-Y1 expressing cells, potentiator/agonist activation | activation, % at 3.6 µM | actives 0.37% (n = 220,000); in the data active = activation above about 33%, passing the limit was not always enough;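 note: cells stimulated with NPY at EC10 then isoproterenol at EC100; 0% = low agonist plus stimulus and 100% = saturating agonist plus stimulus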
Starred values were filed as active, the others as inactive. Compounds with a hit are over-represented: about 1.8% of the library has one in this group of screens.

`Cc1nc(NC(C)c2ccccc2)c2c3c(sc2n1)CCC3` (stereo not given) gave NPY Y1 blocker 38*, NPY Y2 blocker 17*, NPY2 pot ag -20 and NPY-Y1 PAM-ag -66.
CSc1ccccc1Nc1ncnc(N)n1 was read as NPY2 pot ag -5 and NPY-Y1 PAM-ag -5.
CCOC(=O)CNC(c1ccccc1)c1cc(Br)ccc1NC(=O)OCC (stereo not given) was read as NPY Y1 blocker 19, NPY Y2 blocker 8, NPY2 pot ag -23 and NPY-Y1 PAM-ag -24.
Screening C/C(NC(=O)c1cccs1)=C1\C(=O)C[C@@H]2[C@H]1C2(C)C returned NPY Y1 blocker 22*, NPY Y2 blocker 5, NPY2 pot ag -11 and NPY-Y1 PAM-ag -13.
Screening CCOc1ccccc1C1C(C#N)=C(N)Oc2cc(N)ccc21 (stereo not given) returned NPY Y1 blocker -4, NPY Y2 blocker 2, NPY2 pot ag 49* and NPY-Y1 PAM-ag 113*.
Screening CCCNc1sc(S(=O)(=O)CCC)nc1S(=O)(=O)c1ccc(C)cc1 returned NPY Y1 blocker 1, NPY2 pot ag -10 and NPY-Y1 PAM-ag -1.
Screening COc1ccc(NC(=O)c2cc3ccc4c5ccccc5[nH]c4c3cc2O)cc1 returned NPY2 pot ag 21 and NPY-Y1 PAM-ag 18.
For Cc1ccc(C(C)C)c(OCCN(C)C)c1 the results were NPY Y1 blocker -2, NPY Y2 blocker 6, NPY2 pot ag -22 and NPY-Y1 PAM-ag -3.
Screening O=C(CCn1c(=O)[nH]c2ccccc2c1=O)N1CCN(c2cccc(C(F)(F)F)c2)CC1 returned NPY Y1 blocker 4, NPY Y2 blocker 3, NPY2 pot ag -3 and NPY-Y1 PAM-ag 10.
Screening COc1ccccc1C(=O)Nc1ccc(C2=NNC(=O)CC2C)cc1 (stereo not given) returned NPY Y1 blocker 96*, NPY Y2 blocker 72*, NPY2 pot ag -17 and NPY-Y1 PAM-ag -77.
For OC(CNC1Cc2ccccc2C1)COc1ccc(F)cc1 (stereo not given) the results were NPY2 pot ag 74* and NPY-Y1 PAM-ag 85*.
Screening CCCCOc1ccc(Br)cc1/C(C)=N/NC1=NCCN1 returned NPY Y1 blocker 50*, NPY Y2 blocker 50*, NPY2 pot ag -15 and NPY-Y1 PAM-ag -60.
`COc1ccc(C(=O)c2coc3ccc(O)c(CN4CCCCC4)c23)cc1` gave NPY Y1 blocker 20*, NPY Y2 blocker 25*, NPY2 pot ag -34 and NPY-Y1 PAM-ag -87.
`Cc1ccc(-c2cc(C(=O)Nc3cccnc3)c3ccccc3n2)o1` gave NPY Y1 blocker -4, NPY Y2 blocker 5, NPY2 pot ag -31 and NPY-Y1 PAM-ag -36.
Screening CC1(C)c2ssc(=S)c2-c2ccccc2N1C(=O)CSC1=NCCS1 returned NPY Y1 blocker -5, NPY Y2 blocker -4, NPY2 pot ag 34* and NPY-Y1 PAM-ag 39.
For CC1=C(C(=O)N2CCCCC2)C(c2cccs2)C2=C(CCCC2=O)N1 (stereo not given) the results were NPY Y1 blocker 4, NPY Y2 blocker 22*, NPY2 pot ag 13 and NPY-Y1 PAM-ag -10.
For CC(C(=O)Nc1ccc(OCc2ccccc2)cc1)N1CCCC1 (stereo not given) the results were NPY Y1 blocker 2, NPY2 pot ag -2 and NPY-Y1 PAM-ag 3.
For Cc1ccc2cc(CN(CCN3CCCC3)C(=O)Nc3ccc(F)cc3)c(=O)[nH]c2c1C the results were NPY Y1 blocker 26*, NPY Y2 blocker 5, NPY2 pot ag -29 and NPY-Y1 PAM-ag -55.
`CCC1CCCCN1C(=S)Nc1cccc(S(=O)(=O)N(C)C)c1` (stereo not given) gave NPY Y1 blocker 5, NPY2 pot ag 2 and NPY-Y1 PAM-ag 8.
`O=C(COC(=O)Cc1c(Cl)cccc1Cl)Nc1ccccc1-c1ccccc1` gave NPY Y1 blocker 7, NPY Y2 blocker 7, NPY2 pot ag -7 and NPY-Y1 PAM-ag -31.
Screening Cn1c(N)c(C(=O)COC(=O)CCc2c[nH]c3ccccc23)c(=O)n(C)c1=O returned NPY Y1 blocker 18, NPY Y2 blocker 6, NPY2 pot ag -27 and NPY-Y1 PAM-ag -26.
`CC(C)C(NC(=O)c1ccc(C(C)(C)C)cc1)C(=O)Nc1cccc(S(N)(=O)=O)c1` (stereo not given) gave NPY Y1 blocker -6, NPY2 pot ag 37* and NPY-Y1 PAM-ag 43*.
`CCOC(=O)N1CCN(CC(O)COc2cc(C)ccc2C(C)C)CC1` (stereo not given) gave NPY Y1 blocker -13, NPY Y2 blocker 0, NPY2 pot ag 81* and NPY-Y1 PAM-ag 92*.
For Cc1cc(C)nc(NC(=O)CSc2nc3ccccc3s2)n1 the results were NPY Y1 blocker 2, NPY Y2 blocker 2, NPY2 pot ag -1 and NPY-Y1 PAM-ag -23.
